In experiment [1] the target is Aldo-keto reductase family 1 member B10 (Homo sapiens, UniProt O60218, Q303S). Briefly: Competitive inhibition of human recombinant AKR1B10 Q303S mutant expressed in Escherichia coli using geraniol as substrate by double-reciprocal plot analysis in presence of NADP+. The method in brief:
(§1)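 Purified enzyme from E. coli, assayed by NADP⁺-linked geraniol oxidation at 25 °C. NADPH formation was read by fluorescence (ex 340 nm, em 455 nm). NADP⁺ was saturating at 0.25 mM, with five geraniol concentrations (25–200 μM) and three inhibitor concentrations. Ki came from replots of the slopes and intercepts of double-reciprocal plots; mean of at least three determinations.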

Experiment [2] deals with T1, Aldo-keto reductase family 1 member B1 (Homo sapiens, UniProt P15121). Briefly: Inhibition of human recombinant N-terminal His6-tagged AKR1B1 expressed in Escherichia coli by fluorescence assay in presence of NADPH.
In experiment [3] the target is T2, Aldo-keto reductase family 1 member B10 (Homo sapiens, UniProt O60218). Briefly: Competitive inhibition of wild-type human recombinant N-terminal His6-tagged AKR1B10 expressed in Escherichia coli using geraniol as substrate by double-reciprocal plot analysis in presence of NADP+. The method in brief: as §1
Target sequence in this assay (O60218 whole entry): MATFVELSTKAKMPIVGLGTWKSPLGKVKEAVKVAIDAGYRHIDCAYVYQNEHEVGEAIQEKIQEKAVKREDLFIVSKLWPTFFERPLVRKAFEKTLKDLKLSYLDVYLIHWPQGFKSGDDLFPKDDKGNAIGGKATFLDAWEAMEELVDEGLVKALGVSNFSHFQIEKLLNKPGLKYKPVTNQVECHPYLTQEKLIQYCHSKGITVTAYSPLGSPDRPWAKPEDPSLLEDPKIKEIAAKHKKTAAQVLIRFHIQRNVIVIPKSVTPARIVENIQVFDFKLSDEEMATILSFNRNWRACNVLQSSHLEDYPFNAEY
Experiment [4] concerns the target Aldo-keto reductase family 1 member B10 (Homo sapiens, UniProt O60218, W220Y). In words: Competitive inhibition of human recombinant AKR1B10 W220Y mutant expressed in Escherichia coli using geraniol as substrate by double-reciprocal plot analysis in presence of NADP+. The gist of the method: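 Trp220Tyr mutant purified from E. coli; geraniol oxidation with saturating NADP⁺ (0.25 mM) at 25 °C, followed by NADPH fluorescence (ex 340 nm, em 455 nm). Five geraniol levels (50–800 μM) were tested at three inhibitor concentrations. Ki came from slope and intercept replots of double-reciprocal plots; mean of at least three determinations.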

Experiment [5] has as its target T2, Aldo-keto reductase family 1 member B10. In words: Inhibition of human recombinant N-terminal His6-tagged AKR1B10 expressed in Escherichia coli by fluorescence assay in presence of NADPH.
Target sequence in this assay (O60218 whole entry): as above
For experiment [6], the target named is T1, Aldo-keto reductase family 1 member B1. Briefly: Inhibition of human recombinant N-terminal His6-tagged AKR1B1 expressed in Escherichia coli at 10000 nM by fluorescence assay in presence of NADPH.
Experiment [7] deals with T2, Aldo-keto reductase family 1 member B10. In words: Inhibition of human recombinant N-terminal His6-tagged AKR1B10 expressed in Escherichia coli at 10000 nM by fluorescence assay in presence of NADPH.
Target sequence in this assay (O60218 whole entry, looked up): as the sequence (O60218 whole entry) above

Chain of Aldo-keto reductase family 1 member B10 (Homo sapiens, UniProt O60218, Q303S) (O60218 whole entry Q303S): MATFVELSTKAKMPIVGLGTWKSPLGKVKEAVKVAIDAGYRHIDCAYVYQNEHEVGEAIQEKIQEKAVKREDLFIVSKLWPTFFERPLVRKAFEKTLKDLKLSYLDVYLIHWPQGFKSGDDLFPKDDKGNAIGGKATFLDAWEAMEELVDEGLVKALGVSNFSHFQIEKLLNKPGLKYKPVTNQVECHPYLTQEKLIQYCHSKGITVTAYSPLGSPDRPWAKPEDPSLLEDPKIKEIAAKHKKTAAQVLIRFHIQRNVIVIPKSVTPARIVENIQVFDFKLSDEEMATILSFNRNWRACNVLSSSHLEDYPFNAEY
Chain of Aldo-keto reductase family 1 member B10 (Homo sapiens, UniProt O60218, W220Y) (O60218 whole entry W220Y): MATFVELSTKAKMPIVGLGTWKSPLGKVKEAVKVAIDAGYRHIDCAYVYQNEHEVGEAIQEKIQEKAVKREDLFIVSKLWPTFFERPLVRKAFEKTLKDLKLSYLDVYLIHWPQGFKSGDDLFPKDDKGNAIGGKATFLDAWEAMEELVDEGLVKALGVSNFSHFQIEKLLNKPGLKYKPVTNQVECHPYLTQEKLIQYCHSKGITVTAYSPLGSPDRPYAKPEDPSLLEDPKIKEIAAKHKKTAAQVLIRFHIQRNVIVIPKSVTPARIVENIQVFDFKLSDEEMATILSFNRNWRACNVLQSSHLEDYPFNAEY

For orientation: Ki means the dissociation constant of the complex between target and ligand, obtained from inhibition or displacement. For orientation: IC50 means the concentration that gives 50% inhibition. As for `COc1ccc(/N=c2\oc3cc(O)ccc3cc2C(=O)NCc2ccccc2)cc1`, the Ki in experiment [1] worked out at 3.8 nM; in experiment [3], 1.3 nM; in experiment [4], 51 nM. Also, the IC50 in experiment [2] was found to be 24 nM; in experiment [5], 4.7 nM.
Regarding `Cc1ccc(/N=c2\oc3cc(O)ccc3cc2C(=O)Nc2ccccn2)cc1`, the IC50 was 26 nM in experiment [2] and 8.6 nM in experiment [5].
The like results for `COc1ccc(/N=c2\oc3cc(O)ccc3cc2C(=O)NC2CCCCC2)cc1` were, in that order, 27 nM and 11 nM.
The like results for `COc1ccc(/N=c2\oc3cc(O)ccc3cc2C(=O)NC(C)C)cc1` were, in that order, 6.7 nM and 9.7 nM.
In general, inhibition refers to the drop in the measured response relative to a control, in per cent. In the case of `COc1ccc(/N=c2\oc3cccc(O)c3cc2C(=O)Nc2ccccn2)cc1`, in experiment [2], the IC50 was > 10000 nM. Besides, the inhibition in experiment [6] is < 30%.
In the case of `O=C(Nc1ccccn1)c1cc2ccc(O)cc2o/c1=N\c1ccc(I)cc1`, the IC50 in experiment [2] was 12 nM; in experiment [5], 13 nM.
The like results for `COc1ccc(/N=c2\oc3cc(O)ccc3cc2C(=O)NCC(C)C)cc1` were, in that order, 28 nM and 16 nM.
The like results for `O=C(Nc1ccccn1)c1cc2ccc(O)cc2o/c1=N\c1ccccc1` were, in that order, 34 nM and 12 nM.
Take `COc1ccc(/N=c2\oc3ccccc3cc2C(=O)Nc2ccccn2)cc1`: the inhibition in experiment [6] is < 30%.
For `O=C(Nc1ccccn1)c1cc2ccc(O)cc2o/c1=N\c1ccc(Br)cc1`, the values for the IC50 in experiment [2] and in experiment [5] were 25 nM and 14 nM, respectively.
For `COc1ccc(/N=c2\oc3c(O)cccc3cc2C(=O)Nc2ccccn2)cc1`, the IC50 in experiment [2] and in experiment [5] was > 10000 nM in each case. In addition, the inhibition in experiment [7] and in experiment [6] was < 30% throughout.
Turning to `COc1ccc(/N=c2\oc3cc(O)ccc3cc2C(=O)NCCCO)cc1`, the figures for the half-inhibitory concentration (IC50) in experiment [2] and in experiment [5] were 29 nM and 8.8 nM, respectively.
On to `COc1ccc(/N=c2\oc3ccc(O)cc3cc2C(=O)Nc2ccccn2)cc1`, for which the IC50 in experiment [2] and in experiment [5] was > 10000 nM each time. Besides, the inhibition in experiment [7] and in experiment [6] was < 30% each time.
With `O=C(O)Cc1ccc(/N=c2\oc3cc(O)ccc3cc2C(=O)Nc2ccccn2)cc1`, the IC50 in experiment [2] is 20 nM; in experiment [5], 13 nM.
The like results for `COc1ccc(/N=c2\oc3cc(O)ccc3cc2C(=O)NCCO)cc1` were, in that order, 20 nM and 11 nM.
For `O=C(O)c1ccc(/N=c2\oc3cc(O)ccc3cc2C(=O)Nc2ccccn2)cc1`, the IC50 in experiment [2] is 19 nM; in experiment [5], 7.6 nM.
The like results for `O=C(Nc1ccccn1)c1cc2ccc(O)cc2o/c1=N\c1ccc(O)cc1` were, in that order, 24 nM and 6.8 nM.
The like results for `CCCCNC(=O)c1cc2ccc(O)cc2o/c1=N\c1ccc(OC)cc1` were, in that order, 28 nM and 18 nM.

Source of the values: ChEMBL document CHEMBL2440043, “Synthesis and structure-activity relationship of 2-phenyliminochromene derivatives as inhibitors for aldo-keto reductase (AKR) 1B10” (Bioorg Med Chem, 2013).
